Activity calls are given as the source filed them. No cut-off for these calls is given here.
What was measured:
[1] = biological target: T1, Retinoic acid receptor RXR-alpha (Homo sapiens) (UniProt P19793); assay: Antagonist activity against RXRalpha in TNFalpha-stimulated human A549 cells assessed as inhibition of AKT phosphorylation at 5 and 10 uM pre-treated for 24 hrs before TNFalpha addition in presence of RXRalpha siRNA by Western blotting method; format: cell-based
T1 sequence (whole entry): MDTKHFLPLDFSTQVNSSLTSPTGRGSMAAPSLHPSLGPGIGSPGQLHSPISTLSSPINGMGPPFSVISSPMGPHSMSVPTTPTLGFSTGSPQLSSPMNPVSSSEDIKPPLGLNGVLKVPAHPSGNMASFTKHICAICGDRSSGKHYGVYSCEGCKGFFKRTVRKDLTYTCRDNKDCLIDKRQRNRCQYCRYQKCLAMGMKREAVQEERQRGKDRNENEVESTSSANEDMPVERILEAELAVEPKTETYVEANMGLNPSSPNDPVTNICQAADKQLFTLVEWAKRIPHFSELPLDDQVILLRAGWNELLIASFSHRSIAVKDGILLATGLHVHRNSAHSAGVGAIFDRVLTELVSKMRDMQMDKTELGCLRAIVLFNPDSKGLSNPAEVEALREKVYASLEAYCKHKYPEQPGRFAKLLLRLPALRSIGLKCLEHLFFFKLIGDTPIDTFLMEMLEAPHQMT
Summary of the method: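 A549 cells were transfected with RXRα siRNA or control siRNA for 48 h. They were then treated with compound for 24 h, followed by TNFα (20 ng/mL) for 30 min. Lysates were analyzed by Western blot for AKT activation and PARP cleavage.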

[2] = biological target: T2, Retinoic acid receptor RXR-gamma (Homo sapiens) (UniProt P48443); assay: Antagonist activity against RXRgamma ligand binding domain (unknown origin) expressed in human HEK293T cells assessed as inhibition of 9-cis-RA-induced receptor transactivation at 2 and 10 uM after 18 hrs by luciferase reporter gene based mammalian one-hybrid assay; format: cell-based; settings: HEK-293T
T2 sequence (whole entry): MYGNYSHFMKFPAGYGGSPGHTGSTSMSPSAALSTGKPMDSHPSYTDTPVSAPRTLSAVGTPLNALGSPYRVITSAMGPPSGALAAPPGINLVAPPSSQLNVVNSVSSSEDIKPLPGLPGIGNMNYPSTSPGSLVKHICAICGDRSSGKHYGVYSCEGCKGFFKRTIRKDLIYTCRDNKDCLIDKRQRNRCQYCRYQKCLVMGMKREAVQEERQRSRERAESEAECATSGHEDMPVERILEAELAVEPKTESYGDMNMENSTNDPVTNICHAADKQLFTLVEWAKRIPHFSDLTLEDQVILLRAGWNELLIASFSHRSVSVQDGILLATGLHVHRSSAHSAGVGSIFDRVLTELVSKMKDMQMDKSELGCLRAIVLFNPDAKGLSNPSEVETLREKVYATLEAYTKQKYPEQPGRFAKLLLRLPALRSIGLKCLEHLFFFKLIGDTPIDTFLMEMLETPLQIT

inhibition [1]: inactive
inhibition [2]: Active
Compound: Cc1cc(=O)oc2c(/C=N/NC(=O)CSc3nc4ccccc4s3)c(O)ccc12

Reference: ChEMBL document CHEMBL3352174, “Identification of a New RXRα Antagonist Targeting the Coregulator-Binding Site” (ACS Med Chem Lett, 2014)
